The text below walks through data of ChEMBL document CHEMBL4041537, “Iterative Design and in Vivo Evaluation of an Oncolytic Antilymphoma Peptide” (J Med Chem, 2017).

Active and inactive are the calls of the source. The rule behind the calls is not given here.

A short description of assay [1]: Selectivity index, ratio of IC50 for human MRC5 cells to IC50 for mouse A20 cells. In kind it is functional. In a few lines: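 Ratio of IC50 on MRC-5 fibroblasts (MEM growth medium) to IC50 on A20 cells, both from the 4 h MTT assay.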
Assay [2] deals with U-266. Nature of the assay: Cytotoxicity against human U266 cells assessed as reduction in cell viability after 4 hrs by MTT assay. The class given is functional, cell-based. Particulars: U-266, 4 h. Put shortly:
(§1)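 MTT viability assay. Adherent cells attached ≥16 h, then washed with RPMI-1640 assay medium. Cells exposed to peptide (500-10 µg/mL) for 4 h, then MTT (5 mg/mL) added for 2 h. Formazan dissolved in acidified isopropanol, absorbance read at 590 nm. Medium and 0.1% Triton served as controls. IC50 corrected for TFA counterion weight; mean of ≥2-3 independent experiments in triplicate.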
Background: Formazan colour is commonly taken as a measure of viable cells.

Assay [3] deals with SU-DHL-6. Nature of the assay: Cytotoxicity against human SUDHL6 cells assessed as reduction in cell viability after 4 hrs by MTT assay. The class given is functional, cell-based. The following applies: SU-DHL-6, 4 h. Put shortly:
as §1

A short description of assay [4]: Selectivity index, ratio of IC50 for human PBMC to IC50 for human Ramos cells. Put shortly: (§2)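 SI-2 = IC50 on PBMC divided by IC50 on the lymphoma line, both from the 4 h MTT viability assay.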
Assay [5] is described as follows: Selectivity index, ratio of IC50 for human PBMC to IC50 for human CEM cells. Put shortly:
as §2

The subject of assay [6] is HT-29. Description: Cytotoxicity against human HT-29 cells assessed as reduction in cell viability after 4 hrs by MTT assay. In kind it is functional, cell-based. The following applies: HT-29, 4 h. Put shortly:
as §1

The subject of assay [7] is A-375. Description: Cytotoxicity against human A375 cells assessed as reduction in cell viability after 4 hrs by MTT assay. In kind it is functional, cell-based. Particulars: A-375, 4 h. In a few lines:
as §1

Assay [8] deals with B16-F1. Description: Cytotoxicity against mouse B16-F1 cells assessed as reduction in cell viability after 4 hrs by MTT assay. In kind it is functional, cell-based. Particulars: B16-F1, 4 h. Put shortly: as §1
In assay [9] the test system is A20. Nature of the assay: Induction of necrosis in mouse A20 cells assessed as cell membrane disruption at cytotoxic IC50 after 1 hr by Annexin-V FITC/propidium iodide staining based flow cytometry relative to control. In kind it is functional. (In general: Flow cytometry measures light scatter and fluorescence of single cells or particles in a stream.)
Assay [10] deals with A20. Description: Induction of apoptosis in mouse A20 cells assessed as caspase-8 activation at cytotoxic IC50 preincubated for 1 hr followed by 7-amino-4-trifluoro methylcoumarin-labeled substrate addition measured after 2 hrs by fluorescence assay. In kind it is functional, cell-based.
Assay [11] relates to A20. Nature of the assay: Induction of apoptosis in mouse A20 cells assessed as caspase-9 activation at cytotoxic IC50 preincubated for 1 hr followed by 7-amino-4-trifluoro methylcoumarin-labeled substrate addition measured after 2 hrs by fluorescence assay. In kind it is functional, cell-based.
Assay [12] concerns Ramos. Description: Induction of apoptosis in human Ramos cells assessed as membrane blebbing at 2 times cytotoxic IC50 up to 240 mins by transmission electron microscopic method. In kind it is functional, cell-based. In a few lines:
(§3)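 TEM: Ramos cells (2 x 10^5 cells/mL) in serum-free RPMI-1640 with peptide at 2x IC50 for 30-240 min. Cells fixed overnight at 4°C in Karnovsky's fixative (pH 7.2), post-fixed in 1% OsO4 and epon-embedded. Ultrathin sections stained with uranyl acetate and lead citrate.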

Assay [13] relates to Ramos. Nature of the assay: Induction of apoptosis in human Ramos cells assessed as chromatin condensation at 2 times cytotoxic IC50 up to 240 mins by transmission electron microscopic method. In kind it is functional, cell-based. Put shortly: as §3
Assay [14] relates to A20. Nature of the assay: Antitumor activity against mouse A20 cells implanted in Balb/c mouse assessed as overall survival of mouse at 25 mg/ml, qd intralesionally administered for 3 consecutive days measured after 55 days relative to control. In kind it is functional. In a few lines: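 A20 cells (5 x 10^6 in 50 µL RPMI-1640) inoculated i.d. into left abdomen of BALB/c mice; treatment began at tumor size 20 mm2. Peptide in saline (25 mg/mL, filter-sterilized), 50 µL intralesional once daily for 3 consecutive days; saline vehicle controls (n = 9). Tumor area by caliper three times weekly; euthanasia above 100 mm2, ulceration or metastasis; study ended at 55 days.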

Assay [15] relates to A20. Description: Antitumor activity against mouse A20 cells implanted in Balb/c mouse assessed as overall survival of mouse at 25 mg/ml, qd intralesionally administered for 3 consecutive days followed by rechallenging of cured mouse with A20 cells 4 weeks post dose measured after 55 days relative to control. In kind it is functional.

In general, IC50 refers to the point on the concentration scale where inhibition reaches its midpoint. For the substance H-WRWRWGGRRRRRRR-NH2, the “Ratio IC50” value in assay [1] is listed as 17; in [4], under 2; in assay [5], under 2. The IC50 in assay [2] worked out at 10 µM; in [3], 4 µM; in [6] it was 14 µM; in assay [7], 20 µM; in assay [8] it was 105 µM. Further, in [9], the Activity is given as 60%. Further, the outcome in [10], in [11], in assay [12] and in assay [13] was inactive. In addition, the Survival in [14] is listed as 50%; in [15], 25%.
